SUMO HTRF inh: SUMOylation inhibition | P63279 | HTRF SUMOylation assay, SAE1/SAE2 + UBC9, in vitro | inhibition, % at 35 µM | 0.36% of 290,000 active | AID 2006; in the data active = inhibition above about 50%, passing the limit was not always enough
Target sequence (P63279 whole entry, looked up): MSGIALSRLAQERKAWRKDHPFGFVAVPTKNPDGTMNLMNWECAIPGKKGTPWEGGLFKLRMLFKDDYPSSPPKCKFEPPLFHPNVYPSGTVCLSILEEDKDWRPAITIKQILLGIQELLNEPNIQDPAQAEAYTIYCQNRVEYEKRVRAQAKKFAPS
Rin1 Abl inh: human Rin1-Abl interaction inhibition | P00519+Q13671 | TR-FRET Rin1/Abl binding, biochemical | inhibition, % at 7.35 µM | 0.4% of 360,000 active | AID 588664; in the data active = inhibition above about 5%, passing the limit was not always enough
UBC13 inh: blocks human UBC13 polyubiquitin chain formation; TR-FRET; inhibition, % at 20 µM; 0.47% of 330,000 active; in the data active = inhibition above about 45%, passing the limit was not always enough
Target sequence (P61088 whole entry, looked up): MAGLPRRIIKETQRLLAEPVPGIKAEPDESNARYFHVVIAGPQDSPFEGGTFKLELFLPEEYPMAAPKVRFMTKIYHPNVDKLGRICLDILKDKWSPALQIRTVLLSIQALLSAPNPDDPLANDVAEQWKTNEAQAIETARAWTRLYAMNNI
PAD4 inh: PAD4 (human) enzyme inhibition. Q9UM07. recombinant PAD4, RCA probe fluorescence polarization. inhibition, % at 6.36 µM. 0.41% of 330,000 active. AID 485272;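 active = percent inhibition above a cutoff equal to the mean of all tested compounds plus 3 SD, cut at about 15% in these data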;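 also: 0% = PAD4 with RCA probe and DMSO and 100% = probe without PAD4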
GSTO1 inh: counter-screen for RBBP9 inhibitors: inhibitors of human GSTO1. inhibition, % at 5.96 µM. 1.1% of 300,000 active. AID 1974. recombinant GSTO1, activity-based probe fluorescence polarization. P78417;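 active = inhibition above the campaign mean inhibition plus 3 SD, cut at about 35% in these data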;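 also: 0% = GSTO1-1 with DMSO and 100% = wells lacking GSTO1-1 enzyme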
Target sequence (P78417 whole entry, looked up): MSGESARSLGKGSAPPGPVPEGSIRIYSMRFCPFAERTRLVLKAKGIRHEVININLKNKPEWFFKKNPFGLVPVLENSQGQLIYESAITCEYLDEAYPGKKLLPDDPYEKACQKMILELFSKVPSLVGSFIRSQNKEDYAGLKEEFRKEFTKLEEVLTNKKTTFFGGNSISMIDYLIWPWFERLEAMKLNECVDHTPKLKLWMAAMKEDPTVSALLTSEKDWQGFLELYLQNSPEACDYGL
Apaf1 inhib: inhibitors of human Apaf-1 apoptosome; reconstituted apoptosome caspase-3 activity, DEVD-Rh110 fluorescence; O14727; inhibition, % at 20 µM; 0.71% of 330,000 active; active = inhibition of at least 40% at 20 µM;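 also: plate controls were DMSO wells for no effect and DEVD-CHO caspase inhibitor wells for full effect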
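System: reconstituted apoptosome with Apaf-1, cytochrome c, caspase-9, procaspase-3, dATP; Signal: Rh110 fluorescence intensity; Schedule: 30 min compound preincubation, 50 min activation, room temperature; Reagent: cytochrome c trigger plus (Z-DEVD)2-Rh110 caspase-3 substrate.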
GSTO1 inh conf: confirmation of human GSTO1 inhibitors. 54% of 2,400 active. AID 2176. inhibition, % at 5.96 µM. recombinant GSTO1, probe fluorescence polarization. shares compounds with GSTO1 inh;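 active = inhibition above the primary screen's cutoff, its mean inhibition plus 3 SD, cut at about 35% in these data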;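 also: loss of polarization as inhibitors block binding of rhodamine sulfonate ester activity probe; 0% = GSTO1 with DMSO and 100% = wells lacking GSTO1 enzyme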
PAD4 FP conf: confirmation of human PAD4 inhibitors. inhibition, % at 6.36 µM. shares compounds with PAD4 inh. 28% of 1,200 active. recombinant PAD4, RCA probe fluorescence polarization;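 active = mean inhibition across replicates above the hit cutoff set by the earlier primary screen, cut at about 15% in these data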;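 also: inhibitors block active-site labeling by the probe so polarization falls; 0% = PAD4 with probe and DMSO and 100% = probe without PAD4 enzyme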
Casp3 counter: inhibits human caspase-3 in UBC13 counter-screen; shares compounds with UBC13 inh; Recombinant caspase-3, Caspase-Glo 3/7 luminescence, 60 min; inhibition, % at 20 µM; 4% of 1,400 active; AID 488856;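 active = mean inhibition across replicates above about 26%, limit read from the data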;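 also: plate controls were DMSO with caspase-3 for no effect and DMSO wells lacking enzyme for full effect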
UBC13 confirm: human UBC13 polyubiquitin inhibition, confirmed; inhibition, % at 10 µM; AID 488859; UBC13 polyubiquitination, TR-FRET, biochemical; shares compounds with UBC13 inh; 68% of 1,400 active; in the data active = inhibition above about 45%
Apaf-1 inh conf2: Apaf-1 inhibition, single-dose confirmed; shares compounds with Apaf1 inhib; reconstituted apoptosome, caspase-3 DEVD-Rh110 fluorescence; inhibition, % at 20 µM; 25% of 1,800 active; AID 504614;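 active = mean inhibition of at least 40% at 20 µM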;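 also: plate controls were DMSO wells for no effect and DEVD-CHO caspase inhibitor control wells for full effect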
Rh110 quench: counter-screen for Apaf-1 inhibitors: fluorescence interference; shares compounds with Apaf1 inhib; Rh110 fluorescence interference, quenched caspase reaction; activation (fluorescence interference), % at 20 µM; 1,800 tested, under 10 active; AID 504615;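 active = signal rise of 40% or more at 20 µM, treated as a fluorescence artifact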
Apaf1 inh interf: shows fluorescence interference in the Apaf-1 inhibitor assay format; shares compounds with Apaf1 inhib; fluorescence interference counterscreen, Apaf-1 assay format; IC50, µM; 460 tested, under 10 active; AID 588538; call rule not given here
Rin1-Abl confirm: confirmation of inhibitors of human Rin1-Abl interaction; AID 602124; 49% of 1,300 active; TR-FRET Rin1-Abl binding, purified proteins; shares compounds with Rin1 Abl inh; inhibition, % at 7.35 µM
GFP quencher: quenches GFP fluorescence, counter-screen for Rin1-Abl inhibitors; shares compounds with Rin1 Abl inh; inhibitors/quenchers counterscreen; inhibition, % at 6.75 µM; 8.5% of 1,300 active;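 also: ABL1-eGFP fusion protein alone without its partner RIN1-SBP; 0% = protein with vehicle and 100% = wells lacking protein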
The depositor's hits bear a star. Hits are enriched below; roughly 2.2% of the tested compounds scored in any of these assays. Rule as the data show it, unless noted: active = inhibition above about 6.5%; inactive = the rest.

Results for COc1cc(NC(=O)COc2ccc(-n3cnnn3)cc2)cc(OC)c1OC ?
Rin1 Abl inh: -1.0; UBC13 inh: 11.8; PAD4 inh: -3.0; Apaf1 inhib: -12.3

How did CC1(C(=O)NS(=O)(=O)c2ccccc2C(F)(F)F)CCN1C(=O)CCc1ccccc1 (centres undefined) do in these assays?
Rin1 Abl inh: -1.5

Results for CCN(CC(=O)NC1CC1)S(=O)(=O)c1ccc(OC)cc1 ?
SUMO HTRF inh: 0.4; Rin1 Abl inh: 1.4; UBC13 inh: 0.5; PAD4 inh: -11.6; GSTO1 inh: -1.7; Apaf1 inhib: -2.9

How did CC1(OC(=O)C2CCCC2)C(=O)C=C2C=C(c3ccsc3)N(CCCCO)C=C2C1=O (centres undefined) do in these assays?
SUMO HTRF inh: 12.7; Rin1 Abl inh: 2.1; UBC13 inh: -80.3; PAD4 inh: -9.0; GSTO1 inh: 44.5*; Apaf1 inhib: 54.2*; GSTO1 inh conf: 6.2; Apaf-1 inh conf2: 35.6; Rh110 quench: 0.3

How did COc1ccc(CCC(=O)NNC(=O)Nc2ccccc2Cl)cc1 do in these assays?
SUMO HTRF inh: 9.9; Rin1 Abl inh: -0.4; UBC13 inh: -0.5; Apaf1 inhib: -1.6

How did Cc1oc2c(c1C(=O)O)C(=O)c1ccccc1C2=O do in these assays?
SUMO HTRF inh: 56.9; Rin1 Abl inh: -2.5; UBC13 inh: -56.3; PAD4 inh: 9.3; GSTO1 inh: 60.5*; Apaf1 inhib: 79.5*; GSTO1 inh conf: 61.7*; Apaf-1 inh conf2: 68.5*; Rh110 quench: -1.3; Apaf1 inh interf: >100

Results for Cn1c2ccc(Cl)cc2c2nc3ccccc3nc21 ?
SUMO HTRF inh: 88.9; Rin1 Abl inh: 1.4; UBC13 inh: 48.7*; PAD4 inh: -1.2; GSTO1 inh: 75.9*; Apaf1 inhib: 22.5; GSTO1 inh conf: -3.7; Casp3 counter: 0.1; UBC13 confirm: 6.6

How did COCCN=c1scc(-c2ccco2)n1/N=C/c1ccc(O)c(O)c1O do in these assays?
SUMO HTRF inh: 80.8; Rin1 Abl inh: 20.0*; UBC13 inh: 46.3*; PAD4 inh: -2.1; GSTO1 inh: 69.0*; Apaf1 inhib: 19.2; GSTO1 inh conf: 21.6; Casp3 counter: -2.1; UBC13 confirm: 7.6; Rin1-Abl confirm: 13.4*; GFP quencher: 11.2*

What do the screens show for `COc1ccc(S(=O)(=O)Nc2cc(SCC(=O)O)c(O)c3ccccc23)cc1`?
SUMO HTRF inh: 57.3*; Rin1 Abl inh: 2.2; UBC13 inh: -40.8; PAD4 inh: 35.1*; GSTO1 inh: 81.2*; Apaf1 inhib: 85.5*; GSTO1 inh conf: 53.8*; PAD4 FP conf: -6.7; Apaf-1 inh conf2: 41.0*; Rh110 quench: 5.0; Apaf1 inh interf: >100

How did C=CCn1c(NC(=O)c2ccccc2Cl)c(C#N)c2nc3ccccc3nc21 do in these assays?
Rin1 Abl inh: 5.3; UBC13 inh: -28.7; PAD4 inh: 58.7*; GSTO1 inh: 78.8*; Apaf1 inhib: 96.1*; GSTO1 inh conf: 61.8*; PAD4 FP conf: -1.8; Apaf-1 inh conf2: 60.1*; Rh110 quench: 4.7; Apaf1 inh interf: >100

How did CC1(C)CNc2cc(N)ccc2S1 do in these assays?
SUMO HTRF inh: 20.0; Rin1 Abl inh: -0.5; UBC13 inh: -27.8; PAD4 inh: 3.3; GSTO1 inh: 38.6*; Apaf1 inhib: 50.0*; GSTO1 inh conf: 28.4; Apaf-1 inh conf2: 69.5*; Rh110 quench: 7.6; Apaf1 inh interf: >100

How did COc1cc2c(C#N)c(N3CCN(c4ccccc4OC)CC3)nc(N)c2c(N)n1 do in these assays?
SUMO HTRF inh: 95.9; Rin1 Abl inh: -3.9; UBC13 inh: 32.3; PAD4 inh: -7.8; GSTO1 inh: 0.3; Apaf1 inhib: 3.3

Results for COc1ccc(CCn2c(N)c(C#N)c3nc4ccccc4nc32)cc1OC ?
SUMO HTRF inh: 25.9; Rin1 Abl inh: -2.7; UBC13 inh: -35.6; PAD4 inh: 24.2*; GSTO1 inh: 56.9*; Apaf1 inhib: 60.5*; GSTO1 inh conf: -5.0; PAD4 FP conf: -11.2; Apaf-1 inh conf2: -2.3; Rh110 quench: 0.9

How did CN(Cc1ccccc1)C(=O)c1csc([C@@H]2O[C@H](CO)[C@@H](O)[C@H]2O)n1 do in these assays?
Rin1 Abl inh: -1.3

How did Cc1nc2ccccc2c(=O)n1/N=C/c1ccc(O)c(O)c1O do in these assays?
SUMO HTRF inh: 77.0; Rin1 Abl inh: 27.4*; UBC13 inh: 6.2; PAD4 inh: 2.1; GSTO1 inh: 70.6*; Apaf1 inhib: 25.0; GSTO1 inh conf: 13.7; Rin1-Abl confirm: 15.3*; GFP quencher: 22.9*

What do the screens show for `C=C(C)CNC(=S)N=Nc1c(O)[nH]c2ccc([N+](=O)[O-])cc12`?
SUMO HTRF inh: -1.5; Rin1 Abl inh: -8.6; UBC13 inh: 48.9*; PAD4 inh: -4.8; GSTO1 inh: 41.7*; Apaf1 inhib: -11.4; GSTO1 inh conf: 36.6*; Casp3 counter: 0.6; UBC13 confirm: 46.8*

How did Cc1ccc(Cl)cc1NC1=C/C(=N\S(=O)(=O)c2cccs2)c2ccccc2C1=O do in these assays?
SUMO HTRF inh: 49.4; Rin1 Abl inh: 2.3; UBC13 inh: -133.6; PAD4 inh: 52.0*; GSTO1 inh: 74.4*; Apaf1 inhib: 95.0*; GSTO1 inh conf: 93.5*; PAD4 FP conf: 54.1*; Apaf-1 inh conf2: 96.8*; Rh110 quench: -0.2; Apaf1 inh interf: >100

Results for C/C(=N\NC(=O)c1cccc(Br)c1)c1cccnc1 ?
SUMO HTRF inh: 4.9; Rin1 Abl inh: 4.6; UBC13 inh: 3.3; Apaf1 inhib: 4.0

Source: PubChem
